# Measurements taken from ChEMBL document CHEMBL1141655, “Structure-activity relationships of Bak derived peptides: affinity and specificity modulations by amino acid replacement” (Eur J Med Chem, 2008).
# Target: Bcl-2-like protein 1 (Homo sapiens, UniProt Q07817)
# Assay: Binding affinity to recombinant Bcl-XL expressed in Escherichia coli BL21 by fluorescence polarization assay
# Chain of Bcl-2-like protein 1 (Q07817 whole entry): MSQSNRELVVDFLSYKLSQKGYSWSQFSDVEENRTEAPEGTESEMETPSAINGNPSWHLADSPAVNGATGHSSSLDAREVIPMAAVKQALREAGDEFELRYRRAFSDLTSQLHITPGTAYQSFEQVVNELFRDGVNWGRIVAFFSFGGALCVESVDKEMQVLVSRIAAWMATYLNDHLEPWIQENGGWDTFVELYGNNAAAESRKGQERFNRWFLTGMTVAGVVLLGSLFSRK
row,EC50 [nM],Structure (SMILES)
1,1430,CC[C@H](C)[C@H](NC(=O)[C@H](C)NC(=O)[C@H](CCSC)NC(=O)[C@H](CCC(N)=O)NC(=O)[C@H](CCCN=C(N)N)NC(=O)CNC(=O)[C@@H](NC(=O)[C@H](CCC(N)=O)NC(=O)CN)C(C)C)C(=O)N[C@H](C(=O)NCC(=O)N[C@@H](CC(=O)O)C(=O)N[C@@H](CC(=O)O)C(=O)N[C@H](C(=O)N[C@@H](CC(N)=O)C(=O)N[C@@H](CCCN=C(N)N)C(=O)O)[C@@H](C)CC)[C@@H](C)CC
2,1250,CC[C@H](C)[C@H](NC(=O)[C@H](C)NC(=O)[C@H](CC(C)C)NC(=O)[C@H](CCC(N)=O)NC(=O)[C@H](CCCN=C(N)N)NC(=O)CNC(=O)[C@@H](NC(=O)[C@H](CCC(N)=O)NC(=O)CN)C(C)C)C(=O)N[C@@H](Cc1ccc(-c2ccccc2)cc1)C(=O)NCC(=O)N[C@@H](CC(=O)O)C(=O)N[C@@H](CC(=O)O)C(=O)N[C@H](C(=O)N[C@@H](CC(N)=O)C(=O)N[C@@H](CCCN=C(N)N)C(=O)O)[C@@H](C)CC
3,> 10000,CC[C@H](C)[C@H](NC(=O)[C@H](C)NC(=O)[C@H](Cc1cccc2ccccc12)NC(=O)[C@H](CCC(N)=O)NC(=O)[C@H](CCCNC(=N)N)NC(=O)CNC(=O)[C@@H](NC(=O)[C@H](CCC(N)=O)NC(=O)CN)C(C)C)C(=O)N[C@H](C(=O)NCC(=O)N[C@@H](CC(=O)O)C(=O)N[C@@H](CC(=O)O)C(=O)N[C@H](C(=O)N[C@@H](CC(N)=O)C(=O)N[C@@H](CCCNC(=N)N)C(=O)O)[C@@H](C)CC)[C@@H](C)CC
4,219,CC[C@H](C)[C@H](NC(=O)[C@H](C)NC(=O)[C@H](CC1CCCCC1)NC(=O)[C@H](CCC(N)=O)NC(=O)[C@H](CCCNC(=N)N)NC(=O)CNC(=O)[C@@H](NC(=O)[C@H](CCC(N)=O)NC(=O)CN)C(C)C)C(=O)N[C@H](C(=O)NCC(=O)N[C@@H](CC(=O)O)C(=O)N[C@@H](CC(=O)O)C(=O)N[C@H](C(=O)N[C@@H](CC(N)=O)C(=O)N[C@@H](CCCNC(=N)N)C(=O)O)[C@@H](C)CC)[C@@H](C)CC
5,125,CC[C@H](C)[C@H](NC(=O)[C@H](C)NC(=O)[C@H](CC(C)C)NC(=O)[C@H](CCC(N)=O)NC(=O)[C@H](CCCN=C(N)N)NC(=O)CNC(=O)[C@@H](NC(=O)[C@H](CCC(N)=O)NC(=O)CN)C(C)C)C(=O)N[C@H](C(=O)NCC(=O)N[C@@H](CC(=O)O)C(=O)N[C@@H](CC(=O)O)C(=O)N[C@@H](Cc1ccc2ccccc2c1)C(=O)N[C@@H](CC(N)=O)C(=O)N[C@@H](CCCN=C(N)N)C(=O)O)[C@@H](C)CC
6,299,CC[C@H](C)[C@H](NC(=O)[C@H](C)NC(=O)[C@H](CC(C)C)NC(=O)[C@H](CCC(N)=O)NC(=O)[C@H](CCCN=C(N)N)NC(=O)CNC(=O)[C@@H](NC(=O)[C@H](CCC(N)=O)NC(=O)CN)C(C)C)C(=O)N[C@@H](Cc1cccc2ccccc12)C(=O)NCC(=O)N[C@@H](CC(=O)O)C(=O)N[C@@H](CC(=O)O)C(=O)N[C@H](C(=O)N[C@@H](CC(N)=O)C(=O)N[C@@H](CCCN=C(N)N)C(=O)O)[C@@H](C)CC
7,405,CC[C@H](C)[C@H](NC(=O)[C@H](C)NC(=O)[C@H](Cc1ccccc1)NC(=O)[C@H](CCC(N)=O)NC(=O)[C@H](CCCN=C(N)N)NC(=O)CNC(=O)[C@@H](NC(=O)[C@H](CCC(N)=O)NC(=O)CN)C(C)C)C(=O)N[C@H](C(=O)NCC(=O)N[C@@H](CC(=O)O)C(=O)N[C@@H](CC(=O)O)C(=O)N[C@H](C(=O)N[C@@H](CC(N)=O)C(=O)N[C@@H](CCCN=C(N)N)C(=O)O)[C@@H](C)CC)[C@@H](C)CC
8,267,CC[C@H](C)[C@H](NC(=O)[C@H](C)NC(=O)[C@H](CC(C)C)NC(=O)[C@H](CCC(N)=O)NC(=O)[C@H](CCCNC(=N)N)NC(=O)CNC(=O)[C@@H](NC(=O)[C@H](CCC(N)=O)NC(=O)CN)C(C)C)C(=O)N[C@H](C(=O)NCC(=O)N[C@@H](CC(=O)O)C(=O)N[C@@H](CC(=O)O)C(=O)N[C@@H](Cc1ccc(-c2ccccc2)cc1)C(=O)N[C@@H](CC(N)=O)C(=O)N[C@@H](CCCNC(=N)N)C(=O)O)[C@@H](C)CC
9,9740,CC[C@H](C)[C@H](NC(=O)[C@H](C)NC(=O)[C@H](Cc1cccnc1)NC(=O)[C@H](CCC(N)=O)NC(=O)[C@H](CCCN=C(N)N)NC(=O)CNC(=O)[C@@H](NC(=O)[C@H](CCC(N)=O)NC(=O)CN)C(C)C)C(=O)N[C@H](C(=O)NCC(=O)N[C@@H](CC(=O)O)C(=O)N[C@@H](CC(=O)O)C(=O)N[C@H](C(=O)N[C@@H](CC(N)=O)C(=O)N[C@@H](CCCN=C(N)N)C(=O)O)[C@@H](C)CC)[C@@H](C)CC
10,2140,CC[C@H](C)[C@H](NC(=O)[C@H](C)NC(=O)[C@H](CC(C)C)NC(=O)[C@H](CCC(N)=O)NC(=O)[C@H](CCCNC(=N)N)NC(=O)CNC(=O)[C@@H](NC(=O)[C@H](CCC(N)=O)NC(=O)CN)C(C)C)C(=O)N[C@@H](Cc1ccccc1)C(=O)NCC(=O)N[C@@H](CC(=O)O)C(=O)N[C@@H](CC(=O)O)C(=O)N[C@H](C(=O)N[C@@H](CC(N)=O)C(=O)N[C@@H](CCCNC(=N)N)C(=O)O)[C@@H](C)CC
11,304,CC[C@H](C)[C@H](NC(=O)[C@H](C)NC(=O)[C@H](CC(C)C)NC(=O)[C@H](CCC(N)=O)NC(=O)[C@H](CCCN=C(N)N)NC(=O)CNC(=O)[C@H](Cc1ccccc1)NC(=O)[C@H](CCC(N)=O)NC(=O)CN)C(=O)N[C@H](C(=O)NCC(=O)N[C@@H](CC(=O)O)C(=O)N[C@@H](CC(=O)O)C(=O)N[C@H](C(=O)N[C@@H](CC(N)=O)C(=O)N[C@@H](CCCN=C(N)N)C(=O)O)[C@@H](C)CC)[C@@H](C)CC
12,45,CC[C@H](C)[C@H](NC(=O)[C@H](C)NC(=O)[C@H](CC(C)C)NC(=O)[C@H](CCC(N)=O)NC(=O)[C@H](CCCN=C(N)N)NC(=O)CNC(=O)[C@@H](NC(=O)[C@H](CCC(N)=O)NC(=O)CN)C(C)C)C(=O)N[C@H](C(=O)NCC(=O)N[C@@H](CC(=O)O)C(=O)N[C@@H](CC(=O)O)C(=O)N[C@@H](Cc1ccc(I)cc1)C(=O)N[C@@H](CC(N)=O)C(=O)N[C@@H](CCCN=C(N)N)C(=O)O)[C@@H](C)CC

# Target: Apoptosis regulator Bcl-2 (Homo sapiens, UniProt P10415)
# Sequence (P10415 whole entry): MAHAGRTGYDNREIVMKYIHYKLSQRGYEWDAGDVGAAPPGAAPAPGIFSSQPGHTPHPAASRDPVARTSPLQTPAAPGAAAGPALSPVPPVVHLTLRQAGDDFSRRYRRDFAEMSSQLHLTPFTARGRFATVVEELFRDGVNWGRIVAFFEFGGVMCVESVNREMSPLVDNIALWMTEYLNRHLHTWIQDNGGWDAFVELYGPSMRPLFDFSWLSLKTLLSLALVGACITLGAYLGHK
# Assay: Binding affinity to recombinant Bcl-2 expressed in Escherichia coli BL21 by fluorescence polarization assay
# Outline: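 GST-Bcl-2 lacking C-terminal 21 residues, glutathione-resin purified, dialysed into 20 mM phosphate pH 7.4, 1 mM EDTA, 50 mM NaCl. Competition FP: fluorescein N-terminal Bak BH3 probe 15 nM, protein 1 µM, peptide final 10^-9 to 10^-4 M with 0.05% pluronic acid; 30 min room temperature; ex 485/em 535 nm, mP. EC50 from sigmoidal dose-response, n = 2, triplicate.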
row,EC50 [nM],Structure (SMILES)
1,29900,CC[C@H](C)[C@H](NC(=O)[C@H](C)NC(=O)[C@H](CCSC)NC(=O)[C@H](CCC(N)=O)NC(=O)[C@H](CCCN=C(N)N)NC(=O)CNC(=O)[C@@H](NC(=O)[C@H](CCC(N)=O)NC(=O)CN)C(C)C)C(=O)N[C@H](C(=O)NCC(=O)N[C@@H](CC(=O)O)C(=O)N[C@@H](CC(=O)O)C(=O)N[C@H](C(=O)N[C@@H](CC(N)=O)C(=O)N[C@@H](CCCN=C(N)N)C(=O)O)[C@@H](C)CC)[C@@H](C)CC
2,20700,CC[C@H](C)[C@H](NC(=O)[C@H](C)NC(=O)[C@H](CC(C)C)NC(=O)[C@H](CCC(N)=O)NC(=O)[C@H](CCCN=C(N)N)NC(=O)CNC(=O)[C@@H](NC(=O)[C@H](CCC(N)=O)NC(=O)CN)C(C)C)C(=O)N[C@@H](Cc1ccc(-c2ccccc2)cc1)C(=O)NCC(=O)N[C@@H](CC(=O)O)C(=O)N[C@@H](CC(=O)O)C(=O)N[C@H](C(=O)N[C@@H](CC(N)=O)C(=O)N[C@@H](CCCN=C(N)N)C(=O)O)[C@@H](C)CC

# System: not listed separately
# Assay: Selectivity ratio of EC50 for recombinant Bcl-2 to EC50 for recombinant Bcl-XL
row,Ratio EC50,Structure (SMILES)
1,11,CCCC[C@H](NC(=O)[C@H](CCC(N)=O)NC(=O)CN)C(=O)NCC(=O)N[C@@H](CCCNC(=N)N)C(=O)N[C@@H](CCC(N)=O)C(=O)N[C@@H](CC(C)C)C(=O)N[C@@H](C)C(=O)N[C@H](C(=O)N[C@H](C(=O)NCC(=O)N[C@@H](CC(=O)O)C(=O)N[C@@H](CC(=O)O)C(=O)N[C@H](C(=O)N[C@@H](CC(N)=O)C(=O)N[C@@H](CCCNC(=N)N)C(=O)O)[C@@H](C)CC)[C@@H](C)CC)[C@@H](C)CC
2,17,CC[C@H](C)[C@H](NC(=O)[C@H](C)NC(=O)[C@H](CC(C)C)NC(=O)[C@H](CCC(N)=O)NC(=O)[C@H](CCCNC(=N)N)NC(=O)CNC(=O)[C@@H](NC(=O)[C@H](CCC(N)=O)NC(=O)CN)C(C)C)C(=O)N[C@@H](Cc1ccc(-c2ccccc2)cc1)C(=O)NCC(=O)N[C@@H](CC(=O)O)C(=O)N[C@@H](CC(=O)O)C(=O)N[C@H](C(=O)N[C@@H](CC(N)=O)C(=O)N[C@@H](CCCNC(=N)N)C(=O)O)[C@@H](C)CC
3,21,CC[C@H](C)[C@H](NC(=O)[C@H](C)NC(=O)[C@H](CCSC)NC(=O)[C@H](CCC(N)=O)NC(=O)[C@H](CCCNC(=N)N)NC(=O)CNC(=O)[C@@H](NC(=O)[C@H](CCC(N)=O)NC(=O)CN)C(C)C)C(=O)N[C@H](C(=O)NCC(=O)N[C@@H](CC(=O)O)C(=O)N[C@@H](CC(=O)O)C(=O)N[C@H](C(=O)N[C@@H](CC(N)=O)C(=O)N[C@@H](CCCNC(=N)N)C(=O)O)[C@@H](C)CC)[C@@H](C)CC
